# Compound activity: PubChem, several laboratories
# Sampled rows, rich in hits. Any-hit rate of the full collection: about 11%.
# S1P3 agonist: activates the human S1P3 receptor; Q99500; S1P3 NFAT-BLA reporter cells, agonism, FRET ratio; relative to 1 µM S1P, basal subtracted; activation, % at 4.5 µM; 60,000 tested, 0.1% active;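 active = activation above the screen-wide mean plus 3 SD, cut at about 4.5% in these data, passing the limit was not always enough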
#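 material = human S1P3 NFAT-BLA reporter CHO cells | schedule = 4 h compound at 37 °C, 2 h substrate at RT | measured by = fluorescent BLA substrate, ex 405 nm, em 460/535 nm ratio | controls = 1 µM S1P reference | replication = primary once, confirmation triplicate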
# S1P1 ag-PAM: S1P1 (human) agonism or agonism potentiation | AID 449 | activation, % at 9.5 µM | 56,000 tested, 0.57% active | P21453 | S1P1 CRE-bla cells, forskolin, beta-lactamase FRET, potentiator mode; S1P1 agonist co-added at EC20, 2 nM; 100% = saturating reference agonist, 0% = basal;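 active = activation above a cutoff set at the mean activation of all tested compounds plus 3 SD, cut at about 54% in these data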;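 note: forskolin at 4 µM as EC80 and the EC20 agonist is SEW2871; 100% = SEW2871 at its EC100 plus forskolin at EC80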
# D1 mod: allosterically modulates the human D1 dopamine receptor; P21728; HEK293 D1, CRE-luciferase, dopamine EC30 potentiation; actives deviate in either direction; B-score at 10 µM; 58,000 tested, 5.9% active; AID 641;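 active = luminescence count or its row- and column-corrected plate score outside the 99.7% band of the plate's sample wells, on either side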
# M1 antag: M1 muscarinic receptor (rat) antagonism | P08482 | AID 628 | 64,000 tested, 3.4% active | CHO-M1 cells, Fluo-4 calcium, ACh EC80 antagonist mode; hits give low values | B-score at 10 µM;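 active = calcium fluorescence response, raw or row-and-column corrected B-score, differing from the plate sample mean either way at a set confidence level, mostly lower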
# Target sequence (P08482 whole entry, looked up): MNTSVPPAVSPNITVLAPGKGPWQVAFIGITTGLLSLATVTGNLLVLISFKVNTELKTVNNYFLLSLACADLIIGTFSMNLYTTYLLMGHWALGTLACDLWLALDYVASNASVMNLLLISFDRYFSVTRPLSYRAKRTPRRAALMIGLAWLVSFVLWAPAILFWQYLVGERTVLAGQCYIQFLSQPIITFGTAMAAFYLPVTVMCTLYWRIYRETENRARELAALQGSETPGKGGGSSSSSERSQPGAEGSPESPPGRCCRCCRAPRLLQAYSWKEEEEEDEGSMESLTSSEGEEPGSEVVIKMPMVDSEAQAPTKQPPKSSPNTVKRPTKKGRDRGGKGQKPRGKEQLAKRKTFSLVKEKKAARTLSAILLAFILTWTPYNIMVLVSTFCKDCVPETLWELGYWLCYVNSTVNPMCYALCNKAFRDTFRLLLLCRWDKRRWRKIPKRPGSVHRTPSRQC
# M1 agonist: activates the M1 muscarinic receptor; CHO-M1 cells, Fluo-4 calcium fluorescence, agonist mode; hits give high values; B-score at 10 µM; 64,000 tested, 3% active; AID 626;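 active = fluorescence rise, raw or as B-score row- and column-corrected plate score, outside the 99.7% band of its plate's samples, either direction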
# M1 agonist conf: confirmation of rat M1 muscarinic receptor agonists. 1,700 tested, 19% active. shares compounds with M1 agonist. fluorescence change (max-min) at 10 µM. CHO-M1 cells, Fluo-4 calcium fluorescence, agonist mode; actives lie on both sides;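 active = fluorescence change differs from the solvent-only DMSO control mean at a set confidence level in both duplicate runs; inconclusive = differs from solvent-only control mean in just one of two runs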;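 note: an EC20 dose of acetylcholine follows compound addition during the same imaging run; raw fluorescence intensity difference in instrument units with no normalization to controls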
# M4 agonist ctr: activates rat M4 receptor in counter-screen for M1 agonists. shares compounds with M1 agonist. CHO M4/Gqi5 cells, Fluo-4 calcium fluorescence, agonist mode; actives lie on both sides. fluorescence change (max-min) at 10 µM. 1,700 tested, 9% active. AID 1741;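 active = fluorescence change differing from the plate's solvent-only control wells at 99.7% confidence in both duplicates, whether higher or lower; inconclusive = differs from solvent controls in only one of two duplicates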
# M1 antag conf: confirmation of rat M1 muscarinic receptor antagonists; shares compounds with M1 antag; 1,700 tested, 43% active; AID 677; CHO-M1 cells, Fluo-4 calcium, ACh EC80 antagonism; hits give low values; calcium response (max-min fluorescence) at 10 µM;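 active = calcium response below the same-plate mean of wells given acetylcholine alone at its 80%-effect dose, minus 3 SD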;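 note: raw fluorescence intensity difference in arbitrary instrument units and not normalized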
# mGluR4 antag: mGluR4 (human) activity, M1 antagonist secondary assay; shares compounds with M1 antag; CHO-mGluR4 calcium flux, Fluo-4 fluorescence, glutamate EC80; hits give low values; fluorescence response (max-min) at 10 µM; 1,700 tested, 0.9% active; AID 678;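 active = fluorescence response below the plate's average for near-maximal glutamate wells, less 3 SD of those wells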;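 note: raw unnormalized fluorescence span taken in the window right after glutamate addition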
# D1 mod confirm: confirmation of human D1 dopamine receptor allosteric modulators; shares compounds with D1 mod; HEK293 D1 CRE-luciferase, dopamine EC30 potentiation; hits give high values; luminescence at 10 µM; 2,200 tested, 88% active; AID 642;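 active = luminescence in either of two replicates above the same-plate mean plus 3 SD of the low-dose dopamine control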
# D1 no dopamine: secondary test of D1 modulators: activity without dopamine; AID 646; 1,900 tested, 0.8% active; luminescence at 10 µM; HEK293 D1 CRE-luciferase, luminescence, no dopamine; hits give high values; shares compounds with D1 mod; in the data active = luminescence above about 3900
# Isoprot counter: alters isoproterenol CRE-luciferase response in HEK293 cells | 2,200 tested, 63% active | shares compounds with D1 mod | luminescence at 10 µM | AID 647 | HEK293 D1 CRE-luciferase, isoproterenol EC30 counter-screen; hits give high values;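 active = luminescence in either replicate above plate mean of wells with a partly effective reference agonist dose plus 3 SD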;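 note: isoproterenol raises cAMP through native beta-adrenoceptor Gs so signal bypasses D1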
# The depositor's hits bear a star; ? = inconclusive; · = not tested or not shown.
SMILES,S1P3 agonist,S1P1 ag-PAM,D1 mod,M1 antag,M1 agonist,M1 agonist conf,M4 agonist ctr,D1 mod confirm,D1 no dopamine,Isoprot counter,others
COc1ccc(CC(=O)OCC(=O)NC(=O)NC2CCCCC2)cc1,0.0,-11.5,0.617,-1.05,0.265,·,·,·,·,·,
c1ccc(Cn2c(-c3ccco3)nc3nc4ccccc4nc32)cc1,1.8,-1.5,3.54*,-0.533,3.69*,?,?,7452*,1544,3168*,
Cc1ccc(NC(=O)c2ccco2)cc1NC(=O)CSc1nnc(-c2cccs2)n1C,1.6,-12.9,0.924,-0.264,-0.103,·,·,·,·,·,
Cc1csc(-c2coc3cc(O)cc(C)c3c2=O)n1,-1.7,-14.6,0.0192,-1.17,0.633,·,·,·,·,·,
Cc1cc(N)n(-c2nc(-c3cccnc3)nc3ccccc23)n1,·,·,4.33*,-0.564,5.62*,?,-76.4,12176*,1524,2636,
CCOc1ccc(CCNC(=O)c2oc3c(c2C)-c2[nH]ncc2CC3)cc1OCC,-0.5,-20.6,10.6*,-0.0157,3.24*,-23.5*,-73.8*,24696*,1620,11928*,
CCOc1ccc2nc(N3CCCCCC3)sc2c1,1.4,-10.3,-0.787,0.769,0.138,·,·,·,·,·,
CC(C)(C)C(=O)c1sc(Nc2ccccc2)nc1N,-0.2,25.8,12.1*,0.666,3.07*,?,-57.1,16628*,1584,4168*,
COCCCNC(=O)C(C#N)c1nc2ccccc2nc1N1CCCC1 (centres undefined),-3.0,2.6,12.1*,-1.74,340*,230*,749*,18008*,1688,12040*,
COc1ccc(/C(O)=C2/C(=O)C(=O)N(CCCN(C)C)C2c2cccc(Cl)c2)cc1OC (centres undefined),2.8,-4.3,-0.274,-0.287,-0.663,·,·,·,·,·,
O=C(C1CCN(S(=O)(=O)c2cccc3cccnc23)CC1)N1CCn2c1nc1ccccc12,0.6,-10.0,4.87*,6.61*,22.3*,-11.4,-43.4,12004*,2024,3540*,
Cc1c(NC(=O)CCCCCN2C(=O)C3C4C=CC(C4)C3C2=O)c(=O)n(-c2ccccc2)n1C (centres undefined),-1.4,12.6,0.494,-0.136,-0.712,·,·,·,·,·,
CCCn1c(-c2ccc(OC)cc2)nc2nc3ccccc3nc21,0.6,-21.5,-0.131,-0.917,-0.156,·,·,·,·,·,
O=c1c2c3nc4ccccc4nc3n(-c3ccc4c(c3)OCCO4)c2ncn1C1CCCC1,-1.9,12.2,-0.935,0.195,0.122,·,·,·,·,·,
Nc1c(C(=O)OCC2CCCO2)c2nc3ccccc3nc2n1-c1ccc2c(c1)OCCO2 (centres undefined),-0.2,-14.9,5.1*,-0.196,5.93*,-12.3,?,5800,·,2076,
Cc1ccc(S(=O)(=O)c2cc3c(=O)n4ccccc4nc3n(Cc3ccco3)c2=N)cc1C,-0.6,-13.0,5.97*,-0.475,5.93*,20.2,11.1,13264*,1500,3644*,
Cc1cc(NCCN2CCOCC2)n2ncc(-c3ccccc3)c2n1,-0.4,-0.4,-0.62,0.0091,0.924,·,·,·,·,·,
O=C(CN(Cc1ccccc1F)S(=O)(=O)c1ccc(Cl)cc1)NCCCO,-0.7,-14.4,-0.562,0.12,-0.269,·,·,·,·,·,
CCn1cnc2sc(C(=O)N(Cc3ccc(N(C)C)cc3)Cc3ccco3)c(C)c2c1=O,-0.8,-26.9,4.85*,0.0853,11.6*,-22.4,?,12360*,·,3104*,
Cn1c(=O)[nH]c(=O)c2c1nc(N1CCN(c3cccc(Cl)c3)CC1)n2CCCc1ccccc1,-3.1,11.6,-0.913,-0.0037,-0.147,·,·,·,·,·,
COc1ccc(C2C(C(=O)N3CCN(c4ccccc4)CC3)c3ccccc3C(=O)N2C)cc1OC (centres undefined),·,·,-0.669,-4.4*,0.534,·,·,·,·,·,M1 antag conf=538;mGluR4 antag=201
CCc1nc2ccccc2n(CC)c1=O,0.3,-23.3,4.24*,0.00124,12.7*,-5.37,-48.3,10236*,2112,3340*,
CCOC(=O)C(NC(=O)c1ccccc1)=C1CCCCC1,-1.9,-32.2,1.12,-0.242,0.0259,·,·,·,·,·,
Clc1ccc(-n2nnnc2-c2ccccc2)cc1,-0.5,3.5,3.54*,-0.453,3.31*,-25.7*,-49.3,8784*,1344,3488,
CCCNC(=O)N1CCN(S(=O)(=O)c2ccc(C)c(C)c2)CC1,-0.5,-12.8,·,0.361,0.399,·,·,·,·,·,
SMILES,S1P3 agonist,S1P1 ag-PAM,D1 mod,M1 antag,M1 agonist,M1 agonist conf,M4 agonist ctr,D1 mod confirm,D1 no dopamine,Isoprot counter,others
Cc1ccccc1Nc1nc(N)nc(CSc2nc3ccccc3c(=O)n2CCCO)n1,1.3,-68.5,2.96*,0.155,4.08*,?,-48.8,8640*,1664,3524*,
O=C(c1ccc(N2C(=O)CCC2=O)cc1)N1CCN(c2ccccc2)CC1,-0.4,8.9,-0.00639,-0.538,0.352,·,·,·,·,·,
Cc1ccc(S(=O)(=O)c2cc3c(=O)n4ccccc4nc3n(C)c2=N)cc1,3.6,-13.2,5.29*,-0.0154,5.13*,-11.4,?,13268*,1724,3184*,
COc1nc(N(c2ccccc2)c2ccccc2)nc(-n2ccnc2)n1,1.2,2.5,4.26*,-1.05,3.42*,-10.7,-28.5,12628*,1456,4028*,
COc1ccc(N2CCN(CCNC(=O)CCS(=O)(=O)c3cccc4nsnc34)CC2)cc1,·,·,0.0384,-0.229,0.422,·,·,·,·,·,
COc1cc2c(cc1OC)C1=C(C#N)CN(C3CCCCC3)CN1CC2,0.4,-11.8,4.16*,-0.395,5.14*,-7.11,-17.4,14420*,1880,7184*,
CCOC(=O)Nc1ccc2c(c1)N(C(=O)CN1CCN(C)CC1)c1ccccc1S2,-0.7,6.5,0.0143,-13.1*,-0.699,·,·,·,·,·,M1 antag conf=46.3*;mGluR4 antag=226
CCC(OC(=O)c1cc2sccc2n1C)C(=O)NCc1ccco1 (centres undefined),-1.2,17.8,0.43,0.0136,0.825,·,·,·,·,·,
O=C(NCCCn1ccnc1)C(Cc1ccccc1)N1C(=O)c2ccccc2C1=O (centres undefined),-4.5,3.5,·,0.371,-0.116,·,·,·,·,·,
CCC(c1nnnn1C(C)(C)C)N1CCN(c2cc(Cl)ccc2C)CC1 (centres undefined),-1.6,-3.7,-0.544,-0.293,0.592,·,·,·,·,·,
